Common to all, as to format: cell-based, HEK293
For one experiment, the target named is T1, Progesterone receptor (Homo sapiens, UniProt P06401).
T1 sequence (P06401 whole entry): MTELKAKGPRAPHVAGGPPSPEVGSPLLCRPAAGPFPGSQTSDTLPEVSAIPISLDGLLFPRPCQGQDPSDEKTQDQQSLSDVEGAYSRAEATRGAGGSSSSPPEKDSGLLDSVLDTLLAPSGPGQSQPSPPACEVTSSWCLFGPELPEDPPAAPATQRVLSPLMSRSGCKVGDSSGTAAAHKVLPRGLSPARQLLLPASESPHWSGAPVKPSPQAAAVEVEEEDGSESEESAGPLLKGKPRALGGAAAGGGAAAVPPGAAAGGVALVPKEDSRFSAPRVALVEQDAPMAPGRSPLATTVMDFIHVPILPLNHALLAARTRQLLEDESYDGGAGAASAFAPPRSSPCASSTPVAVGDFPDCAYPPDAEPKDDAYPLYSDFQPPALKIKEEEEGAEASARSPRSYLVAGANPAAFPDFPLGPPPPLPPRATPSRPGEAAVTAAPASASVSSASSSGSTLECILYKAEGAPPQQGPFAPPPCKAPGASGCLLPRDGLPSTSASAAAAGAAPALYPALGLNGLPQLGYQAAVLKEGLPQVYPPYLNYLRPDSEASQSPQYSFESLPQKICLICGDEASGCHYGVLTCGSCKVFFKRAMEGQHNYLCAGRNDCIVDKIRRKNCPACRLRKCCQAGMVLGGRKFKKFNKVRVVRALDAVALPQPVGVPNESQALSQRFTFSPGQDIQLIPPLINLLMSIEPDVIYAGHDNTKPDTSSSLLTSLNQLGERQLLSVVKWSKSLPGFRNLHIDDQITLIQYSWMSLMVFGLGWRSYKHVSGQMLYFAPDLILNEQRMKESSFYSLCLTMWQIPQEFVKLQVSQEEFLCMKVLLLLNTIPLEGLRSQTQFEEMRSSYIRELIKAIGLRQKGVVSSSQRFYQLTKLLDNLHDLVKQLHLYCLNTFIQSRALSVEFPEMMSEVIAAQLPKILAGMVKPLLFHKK
As to the kind of experiment: Displacement of [3H]-Progesterone from human PR expressed in 293 cells after 16 hrs by scintillation counting. Put shortly: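 The PR assay ran like the MR cytosolic binding assay from transfected 293 cells, with 5 nM [3H]-progesterone as ligand. Incubation was 16 h at 4 °C in TEGM buffer pH 7.2, followed by dextran/gelatin-charcoal removal of free label and scintillation counting of the supernatant. Concentrations were run in duplicate; IC50 taken as the mean of duplicate experiments from concentration-response curves.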
For orientation: In a radioligand displacement assay an active substance lowers the binding of a labelled ligand.

The next experiment has as its target T2, Androgen receptor (Homo sapiens, UniProt P10275).
T2 sequence (P10275 whole entry): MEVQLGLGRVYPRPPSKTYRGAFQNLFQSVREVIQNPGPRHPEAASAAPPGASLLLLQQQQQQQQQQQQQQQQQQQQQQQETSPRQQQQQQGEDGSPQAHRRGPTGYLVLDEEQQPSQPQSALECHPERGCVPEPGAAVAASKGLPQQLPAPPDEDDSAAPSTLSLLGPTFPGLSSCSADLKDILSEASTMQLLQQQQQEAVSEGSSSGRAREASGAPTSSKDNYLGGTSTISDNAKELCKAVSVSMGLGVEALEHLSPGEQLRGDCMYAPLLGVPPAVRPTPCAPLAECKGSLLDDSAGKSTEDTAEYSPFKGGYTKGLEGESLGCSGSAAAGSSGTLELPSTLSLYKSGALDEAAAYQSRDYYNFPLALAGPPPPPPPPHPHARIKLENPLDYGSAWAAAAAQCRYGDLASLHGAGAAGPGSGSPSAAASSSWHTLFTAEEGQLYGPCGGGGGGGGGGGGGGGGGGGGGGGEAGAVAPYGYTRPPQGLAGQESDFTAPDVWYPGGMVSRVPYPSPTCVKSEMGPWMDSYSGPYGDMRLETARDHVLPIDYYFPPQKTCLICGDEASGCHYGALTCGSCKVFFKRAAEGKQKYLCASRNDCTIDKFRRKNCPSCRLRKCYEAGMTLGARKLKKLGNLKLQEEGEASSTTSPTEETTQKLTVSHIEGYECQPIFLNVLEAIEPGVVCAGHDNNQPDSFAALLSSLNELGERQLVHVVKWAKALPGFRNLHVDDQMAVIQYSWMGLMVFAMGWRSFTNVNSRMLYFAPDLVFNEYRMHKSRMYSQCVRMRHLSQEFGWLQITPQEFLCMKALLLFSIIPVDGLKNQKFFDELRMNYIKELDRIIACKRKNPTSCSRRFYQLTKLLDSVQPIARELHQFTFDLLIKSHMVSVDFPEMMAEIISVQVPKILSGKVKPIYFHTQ
In words: Displacement of [3H]-Testosterone from human AR expressed in 293 cells after 16 hrs by scintillation counting. In outline:
(§1)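 These followed the MR cytosolic binding protocol (transfected 293 cells, TEGM buffer pH 7.2, 16 h at 4 °C, charcoal separation, scintillation counting of supernatant). The ligand was [3H]-dexamethasone for GR and [3H]-testosterone for AR. Concentrations were run in duplicate; IC50 taken as the mean of duplicate experiments from concentration-response curves.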

The next experiment addresses T3, Glucocorticoid receptor (Homo sapiens, UniProt P04150).
T3 sequence (P04150 whole entry): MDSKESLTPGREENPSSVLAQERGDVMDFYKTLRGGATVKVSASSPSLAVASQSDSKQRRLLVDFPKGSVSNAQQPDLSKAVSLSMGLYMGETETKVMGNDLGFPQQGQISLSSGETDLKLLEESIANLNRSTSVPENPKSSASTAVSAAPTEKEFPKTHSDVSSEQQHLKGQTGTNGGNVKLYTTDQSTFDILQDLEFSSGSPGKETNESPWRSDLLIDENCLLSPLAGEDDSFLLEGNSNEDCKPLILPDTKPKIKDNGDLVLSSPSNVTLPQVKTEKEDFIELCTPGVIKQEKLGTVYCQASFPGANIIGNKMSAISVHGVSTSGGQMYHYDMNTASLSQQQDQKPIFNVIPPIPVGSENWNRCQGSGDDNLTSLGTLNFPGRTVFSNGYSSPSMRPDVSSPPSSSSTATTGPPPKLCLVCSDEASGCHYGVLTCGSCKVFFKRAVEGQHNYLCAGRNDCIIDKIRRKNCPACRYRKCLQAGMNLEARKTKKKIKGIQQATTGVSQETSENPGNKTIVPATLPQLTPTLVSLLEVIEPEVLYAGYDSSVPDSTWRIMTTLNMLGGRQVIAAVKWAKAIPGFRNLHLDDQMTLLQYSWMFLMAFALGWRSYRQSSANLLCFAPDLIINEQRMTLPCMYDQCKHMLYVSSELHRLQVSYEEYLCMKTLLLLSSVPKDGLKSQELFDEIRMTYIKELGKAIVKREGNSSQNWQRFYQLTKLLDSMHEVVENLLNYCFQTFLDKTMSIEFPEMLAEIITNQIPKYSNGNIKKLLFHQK
In words: Displacement of [3H]-Dexamethasone human GR expressed in 293 cells after 16 hrs by scintillation counting. In outline:
as §1

On to `CC1NC(=O)C(c2ccc(F)cc2)=C1c1ccc2c(c1)NC(=O)CO2` (centres undefined), for which the IC50 on Progesterone receptor was 5.6 µM; on Androgen receptor it was more than 10 µM; at Glucocorticoid receptor it was 9.1 µM.

As to `CC1C(c2ccc3c(c2)NC(=O)CO3)=C(c2ccc(F)cc2)C(=O)N1C1CC1` (centres undefined), the IC50 on Progesterone receptor is 0.4 µM; on Androgen receptor it was more than 10 µM; at Glucocorticoid receptor, 2.2 µM.

For `CCC1OC(=O)C(c2ccc(F)cc2)=C1c1ccc2c(c1)NC(=O)CO2` (centres undefined), the IC50 is 2.2 µM on Progesterone receptor, more than 10 µM on Androgen receptor and 2 µM at Glucocorticoid receptor.

With `CC1C(c2ccc3c(c2)NC(=O)CO3)=C(c2ccc(F)cc2)C(=O)N1C` (centres undefined), the IC50 was 0.061 µM at Progesterone receptor, more than 10 µM on Androgen receptor and 2.1 µM at Glucocorticoid receptor.

Regarding `Cc1cc(F)ccc1C1=C(c2ccc3c(c2)NC(=O)CO3)COC1=O`, the IC50 on Progesterone receptor was 1.8 µM; on Androgen receptor, more than 10 µM; on Glucocorticoid receptor, more than 10 µM.

As for `CC1(F)OC(=O)C(c2ccc(F)cc2)=C1c1ccc2c(c1)NC(=O)CO2` (centres undefined), the values for the IC50 at Progesterone receptor, on Androgen receptor and at Glucocorticoid receptor were 5 µM, more than 10 µM and more than 10 µM, respectively.

Turning to `CCN1C(=O)C(c2ccc(F)cc2)=C(c2ccc3c(c2)NC(=O)CO3)C1C` (centres undefined), the values for the IC50 at Progesterone receptor, at Androgen receptor and at Glucocorticoid receptor were 0.77 µM, more than 10 µM and 1.6 µM, respectively.

Consider `CC1NC(=O)C(c2ccc(F)cc2)=C1c1cc(Cl)c2c(c1)NC(=O)CO2` (centres undefined), for which the IC50 at Progesterone receptor is 1.6 µM; on Androgen receptor it was more than 10 µM; at Glucocorticoid receptor, 1.1 µM.

As to `O=C1COc2ccc(C3=C(c4ccc(F)cc4)C(=O)OC3)cc2N1`, the IC50 on Progesterone receptor, on Androgen receptor and at Glucocorticoid receptor was more than 10 µM throughout.

For `Cc1cc(C2=C(c3ccc(F)cc3)C(=O)NC2C)cc2c1OCC(=O)N2` (centres undefined), the IC50 was more than 10 µM on Progesterone receptor, more than 10 µM at Androgen receptor and 4.9 µM at Glucocorticoid receptor.

As for `CC1C(c2ccc3c(c2)NC(=O)CO3)=C(c2ccc(F)cc2)C(=O)N1CCO` (centres undefined), the IC50 at Progesterone receptor, on Androgen receptor and on Glucocorticoid receptor was more than 10 µM each time.

For `CC1NC(=O)C(c2ccc(F)cc2)=C1c1cc(F)c2c(c1)NC(=O)CO2` (centres undefined), the half-inhibitory concentration (IC50) is 3.2 µM at Progesterone receptor, more than 10 µM on Androgen receptor and 5 µM on Glucocorticoid receptor.

As for `CC1(C)OC(=O)C(c2ccc(F)cc2)=C1c1ccc2c(c1)NC(=O)CO2`, the IC50 was 1 µM at Progesterone receptor, more than 10 µM on Androgen receptor and 4.7 µM at Glucocorticoid receptor.

The IC50 is the concentration that inhibits the measured activity by half.

(Values after ChEMBL document CHEMBL2417412, “Design, synthesis, and structure-activity relationships of dihydrofuran-2-one and dihydropyrrol-2-one derivatives as novel benzoxazin-3-one-based mineralocorticoid receptor antagonists” (Bioorg Med Chem, 2013).)
